Test results reported in ChEMBL document CHEMBL1148507, “Discovery of a novel, orally active, small molecule gonadotropin-releasing hormone (GnRH) receptor antagonist” (J Med Chem, 2006).

Legend:
Cytochrome P450 3A4 = Cytochrome P450 3A4 (Homo sapiens, UniProt P08684); assay: Inhibition of CYP3A4; type: ADME
Cytochrome P450 2C9 = Cytochrome P450 2C9 (Homo sapiens, UniProt P11712); assay: Inhibition of CYP2C9; type: ADME
[1] = Half life in Sprague-Dawley rat at 5 mg/kg, iv or 20 mg/kg, po; type: ADME, organism-based; details: in vivo
In short: (§1)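 Intact male rats with indwelling jugular vein catheters, recovered overnight; single dose 5 mg/kg i.v. (5 mg/mL in 70% PEG400/30% H2O) or 20 mg/kg p.o. (20 mg/mL suspension in 0.5% CMC). Plasma by C18 HPLC, 50-70% ACN gradient in 10 mM ammonium phosphate pH 7, UV 260 nm; noncompartmental parameters; F = AUCp.o./AUCi.v.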

[2] = Clearance in Sprague-Dawley rat at 5 mg/kg, iv or 20 mg/kg, po; type: ADME, organism-based; details: in vivo; in short: as §1
[3] = Volume of distribution in Sprague-Dawley rat at 5 mg/kg, iv or 20 mg/kg, po; type: ADME, organism-based; details: in vivo, read-out: Vdss; in short: as §1
[4] = Oral bioavailability in Sprague-Dawley rat at 5 mg/kg, iv and 20 mg/kg, po; type: ADME, organism-based; details: in vivo; in short: as §1
Rattus norvegicus [5] = assay: Suppression of testosterone level to below 0.5 ng/mL castrate level for 12 hrs in po dosed gonad intact Sprague-Dawley rat; type: ADME, organism-based; details: in vivo
In short: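 Single-housed intact male SD rats (300-325 g), jugular cannulated 3 days prior; basal bleed 7:00-7:30 am, then single oral dose 5.0, 25, 50 or 100 mg/kg in 0.5% CMC suspension, n = 6/dose; serial heparinized plasma; testosterone by coated-tube RIA; castrate level <0.5 ng/mL; mean ± SEM.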

Rattus norvegicus [6] = assay: Suppression of luteinizing hormone levels to below 0.12 mIU/mL in po dosed castrated Sprague-Dawley rat; type: ADME, organism-based; details: in vivo
In short: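 Male SD rats (200-225 g) castrated under halothane, 14 days recovery, jugular cannulated; basal bleed then single oral dose 5.0, 20, 50 or 100 mg/kg in 0.5% CMC, n = 6/dose; serial plasma LH by coated-tube RIA, detection limit 0.12 mIU/mL; mean ± SEM.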

Adenosine receptor A3 = Adenosine receptor A3 (Homo sapiens, UniProt P0DMS8); assay: Binding affinity to human A3 receptor
In short: (§2)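 Selectivity panel of 54 assays (ion channels, GPCRs, monoamine transporters) run at Cerep; Ki determined for hits at 10 µM; human isoform where marked.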

[7] = target: Sodium-dependent noradrenaline transporter (Homo sapiens, UniProt P23975); assay: Binding affinity to human NE transporter; in short: as §2
Chain of Sodium-dependent noradrenaline transporter (P23975 whole entry): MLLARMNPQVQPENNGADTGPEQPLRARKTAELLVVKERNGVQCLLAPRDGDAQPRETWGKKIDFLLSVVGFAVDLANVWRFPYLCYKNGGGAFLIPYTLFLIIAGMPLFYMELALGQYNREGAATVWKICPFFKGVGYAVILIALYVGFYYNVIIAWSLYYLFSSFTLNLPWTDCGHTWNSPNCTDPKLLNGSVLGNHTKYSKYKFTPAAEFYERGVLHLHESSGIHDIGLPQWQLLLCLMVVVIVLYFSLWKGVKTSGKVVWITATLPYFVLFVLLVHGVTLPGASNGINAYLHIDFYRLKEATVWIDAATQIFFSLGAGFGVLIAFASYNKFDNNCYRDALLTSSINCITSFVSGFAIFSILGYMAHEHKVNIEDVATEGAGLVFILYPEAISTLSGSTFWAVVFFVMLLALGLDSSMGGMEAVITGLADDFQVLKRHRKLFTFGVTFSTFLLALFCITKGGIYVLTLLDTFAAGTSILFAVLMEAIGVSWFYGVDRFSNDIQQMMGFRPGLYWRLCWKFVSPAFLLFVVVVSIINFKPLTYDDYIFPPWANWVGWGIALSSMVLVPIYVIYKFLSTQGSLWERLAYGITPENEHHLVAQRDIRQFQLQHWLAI

[8] = target: Type-1 angiotensin II receptor (Homo sapiens, UniProt P30556); assay: Binding affinity to human AT1 receptor; in short: as §2
Chain of Type-1 angiotensin II receptor (P30556 whole entry): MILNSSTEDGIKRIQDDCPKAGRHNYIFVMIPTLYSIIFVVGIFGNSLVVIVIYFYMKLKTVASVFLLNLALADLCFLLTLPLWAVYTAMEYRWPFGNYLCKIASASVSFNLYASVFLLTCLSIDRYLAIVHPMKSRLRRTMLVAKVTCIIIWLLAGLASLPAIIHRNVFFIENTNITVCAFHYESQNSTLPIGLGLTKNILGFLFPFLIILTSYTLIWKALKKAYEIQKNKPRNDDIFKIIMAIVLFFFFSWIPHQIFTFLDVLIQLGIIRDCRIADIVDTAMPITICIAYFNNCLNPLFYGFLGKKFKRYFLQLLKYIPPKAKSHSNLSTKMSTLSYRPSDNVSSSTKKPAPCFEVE

[9] = target: Sodium-dependent serotonin transporter (Homo sapiens, UniProt P31645); assay: Binding affinity to human 5HT transporter; in short: as §2
[10] = target: T1, Voltage-gated L-type calcium channel (Homo sapiens, UniProt Q13936+Q13698+Q01668+O60840); assay: Binding affinity to L type calcium channel; type: protein assay; in short: as §2
[11] = target: T1, Voltage-gated L-type calcium channel; assay: Binding affinity to DHP site of L type calcium channel; type: protein assay; in short: as §2
[12] = target: T1, Voltage-gated L-type calcium channel; assay: Binding affinity to diltiazem site of L type calcium channel; type: protein assay; in short: as §2
D(1A) dopamine receptor = D(1A) dopamine receptor (Homo sapiens, UniProt P21728); assay: Binding affinity to human D1 receptor; in short: as §2
Chain of D(1A) dopamine receptor (P21728 whole entry): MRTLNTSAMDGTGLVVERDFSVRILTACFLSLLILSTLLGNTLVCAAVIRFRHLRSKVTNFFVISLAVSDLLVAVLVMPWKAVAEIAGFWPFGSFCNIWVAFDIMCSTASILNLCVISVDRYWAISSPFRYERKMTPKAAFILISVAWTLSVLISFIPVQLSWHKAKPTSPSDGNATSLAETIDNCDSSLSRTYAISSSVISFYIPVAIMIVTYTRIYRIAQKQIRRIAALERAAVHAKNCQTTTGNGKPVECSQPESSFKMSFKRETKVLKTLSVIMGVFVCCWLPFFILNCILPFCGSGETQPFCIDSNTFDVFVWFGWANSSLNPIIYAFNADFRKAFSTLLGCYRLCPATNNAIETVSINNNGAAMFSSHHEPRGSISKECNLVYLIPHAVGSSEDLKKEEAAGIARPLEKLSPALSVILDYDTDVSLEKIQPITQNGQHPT

[13] = Inhibition KCl-stimulated calcium channel activity
Cytochrome P450 1A2 = Cytochrome P450 1A2 (Homo sapiens, UniProt P05177); assay: Inhibition of CYP1A2; type: ADME
Chain of Cytochrome P450 1A2 (P05177 whole entry): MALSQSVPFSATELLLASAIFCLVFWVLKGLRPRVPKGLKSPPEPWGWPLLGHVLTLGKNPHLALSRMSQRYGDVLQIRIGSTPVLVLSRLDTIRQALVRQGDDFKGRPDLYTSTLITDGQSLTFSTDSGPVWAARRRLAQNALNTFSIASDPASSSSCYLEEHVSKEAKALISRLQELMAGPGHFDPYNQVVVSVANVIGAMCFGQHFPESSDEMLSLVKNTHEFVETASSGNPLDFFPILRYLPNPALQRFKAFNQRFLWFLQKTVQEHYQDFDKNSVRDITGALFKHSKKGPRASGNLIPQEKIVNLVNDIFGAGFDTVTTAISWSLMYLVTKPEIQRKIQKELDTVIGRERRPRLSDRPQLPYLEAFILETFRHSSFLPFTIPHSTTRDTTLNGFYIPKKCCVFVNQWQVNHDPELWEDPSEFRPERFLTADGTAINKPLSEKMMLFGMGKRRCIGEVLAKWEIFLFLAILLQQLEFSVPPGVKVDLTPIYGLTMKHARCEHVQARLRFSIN

Cytochrome P450 2C19 = Cytochrome P450 2C19 (Homo sapiens, UniProt P33261); assay: Inhibition of CYP2C19; type: ADME
Chain of Cytochrome P450 2C19 (P33261 whole entry): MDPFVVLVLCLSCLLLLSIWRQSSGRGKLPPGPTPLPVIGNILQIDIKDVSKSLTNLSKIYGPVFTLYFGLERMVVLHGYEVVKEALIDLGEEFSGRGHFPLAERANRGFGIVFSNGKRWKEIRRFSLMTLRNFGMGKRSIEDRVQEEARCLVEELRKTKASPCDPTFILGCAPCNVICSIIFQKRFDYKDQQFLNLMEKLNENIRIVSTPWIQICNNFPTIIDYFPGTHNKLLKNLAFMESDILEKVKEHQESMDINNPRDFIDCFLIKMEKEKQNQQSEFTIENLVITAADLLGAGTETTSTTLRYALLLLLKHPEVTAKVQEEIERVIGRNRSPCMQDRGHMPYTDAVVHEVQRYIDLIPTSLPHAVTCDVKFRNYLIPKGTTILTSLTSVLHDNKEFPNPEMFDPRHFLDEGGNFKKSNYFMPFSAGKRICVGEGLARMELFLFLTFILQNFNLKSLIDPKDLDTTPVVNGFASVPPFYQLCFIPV

Cytochrome P450 2D6 = Cytochrome P450 2D6 (Homo sapiens, UniProt P10635); assay: Inhibition of CYP2D6; type: ADME
D(3) dopamine receptor = D(3) dopamine receptor (Homo sapiens, UniProt P35462); assay: Binding affinity to human D3 receptor; in short: as §2
Chain of D(3) dopamine receptor (P35462 whole entry): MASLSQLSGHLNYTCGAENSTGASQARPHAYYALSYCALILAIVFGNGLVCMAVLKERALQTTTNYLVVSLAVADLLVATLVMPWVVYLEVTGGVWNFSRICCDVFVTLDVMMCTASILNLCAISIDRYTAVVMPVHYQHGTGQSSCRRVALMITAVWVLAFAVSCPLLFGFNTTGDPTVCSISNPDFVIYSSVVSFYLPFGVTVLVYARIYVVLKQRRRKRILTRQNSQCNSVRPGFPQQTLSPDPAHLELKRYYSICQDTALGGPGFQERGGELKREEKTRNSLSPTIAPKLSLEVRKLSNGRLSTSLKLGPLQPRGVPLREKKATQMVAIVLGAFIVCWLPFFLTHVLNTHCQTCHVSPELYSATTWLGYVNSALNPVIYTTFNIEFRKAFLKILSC

D(4) dopamine receptor = D(4) dopamine receptor (Homo sapiens, UniProt P21917); assay: Binding affinity to human D4.4 receptor; in short: as §2
Chain of D(4) dopamine receptor (P21917 whole entry): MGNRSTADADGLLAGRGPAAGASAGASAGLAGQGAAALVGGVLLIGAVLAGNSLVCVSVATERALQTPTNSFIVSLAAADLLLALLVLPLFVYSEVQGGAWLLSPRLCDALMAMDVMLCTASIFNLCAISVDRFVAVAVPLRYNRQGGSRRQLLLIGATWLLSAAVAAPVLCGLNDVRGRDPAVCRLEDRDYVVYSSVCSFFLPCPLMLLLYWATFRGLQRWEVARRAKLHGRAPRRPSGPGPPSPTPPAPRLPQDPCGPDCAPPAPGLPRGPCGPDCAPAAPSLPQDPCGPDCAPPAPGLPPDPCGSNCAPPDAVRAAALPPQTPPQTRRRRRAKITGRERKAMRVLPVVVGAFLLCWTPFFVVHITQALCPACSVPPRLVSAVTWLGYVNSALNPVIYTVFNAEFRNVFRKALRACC

[14] = target: Sodium-dependent dopamine transporter (Homo sapiens, UniProt Q01959); assay: Binding affinity to human DA transporter; in short: as §2
Histamine H2 receptor = Histamine H2 receptor (Homo sapiens, UniProt P25021); assay: Binding affinity to H2 receptor; in short: as §2
Chain of Histamine H2 receptor (P25021 whole entry): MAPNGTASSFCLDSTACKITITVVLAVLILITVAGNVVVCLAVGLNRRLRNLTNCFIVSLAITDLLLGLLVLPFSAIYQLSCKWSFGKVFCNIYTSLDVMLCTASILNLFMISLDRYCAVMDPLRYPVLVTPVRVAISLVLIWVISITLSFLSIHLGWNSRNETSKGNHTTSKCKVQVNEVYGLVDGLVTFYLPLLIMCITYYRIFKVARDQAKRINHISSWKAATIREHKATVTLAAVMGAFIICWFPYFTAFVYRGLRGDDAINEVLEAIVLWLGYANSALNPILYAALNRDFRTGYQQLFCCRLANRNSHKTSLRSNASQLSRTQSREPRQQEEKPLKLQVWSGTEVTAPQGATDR

[15] = target: Muscarinic acetylcholine receptor M1 (Homo sapiens, UniProt P11229); assay: Binding affinity to human M1 receptor; in short: as §2
Chain of Muscarinic acetylcholine receptor M1 (P11229 whole entry): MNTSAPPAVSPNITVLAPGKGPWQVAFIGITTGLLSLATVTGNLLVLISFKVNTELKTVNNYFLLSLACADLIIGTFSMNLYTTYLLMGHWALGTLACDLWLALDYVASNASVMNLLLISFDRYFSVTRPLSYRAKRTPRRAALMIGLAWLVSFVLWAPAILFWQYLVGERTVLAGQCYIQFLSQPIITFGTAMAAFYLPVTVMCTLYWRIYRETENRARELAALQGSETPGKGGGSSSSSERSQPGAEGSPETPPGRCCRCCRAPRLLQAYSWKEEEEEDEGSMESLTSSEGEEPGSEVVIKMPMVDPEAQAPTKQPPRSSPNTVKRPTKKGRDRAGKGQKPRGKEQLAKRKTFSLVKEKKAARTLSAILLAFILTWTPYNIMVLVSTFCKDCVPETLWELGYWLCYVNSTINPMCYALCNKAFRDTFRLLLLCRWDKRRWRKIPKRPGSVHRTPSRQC

[16] = target: Muscarinic acetylcholine receptor M4 (Homo sapiens, UniProt P08173); assay: Binding affinity to human M4 receptor; in short: as §2
Substance-P receptor = Substance-P receptor (Homo sapiens, UniProt P25103); assay: Binding affinity to human NK1 receptor; in short: as §2
Chain of Substance-P receptor (P25103 whole entry): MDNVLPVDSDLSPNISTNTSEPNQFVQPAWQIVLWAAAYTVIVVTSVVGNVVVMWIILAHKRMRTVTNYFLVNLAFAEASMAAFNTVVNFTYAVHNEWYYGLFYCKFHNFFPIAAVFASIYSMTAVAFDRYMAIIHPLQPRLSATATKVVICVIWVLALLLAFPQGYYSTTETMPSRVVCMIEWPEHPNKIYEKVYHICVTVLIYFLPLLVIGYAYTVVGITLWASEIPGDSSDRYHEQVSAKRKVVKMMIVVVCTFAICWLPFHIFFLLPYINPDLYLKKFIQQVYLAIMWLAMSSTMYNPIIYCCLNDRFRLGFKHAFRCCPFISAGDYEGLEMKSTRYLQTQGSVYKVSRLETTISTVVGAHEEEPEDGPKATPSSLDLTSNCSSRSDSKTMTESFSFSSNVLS

[17] = target: Kappa-type opioid receptor (Homo sapiens, UniProt P41145); assay: Binding affinity to kappa opiate receptor; in short: as §2
Mu-type opioid receptor = Mu-type opioid receptor (Homo sapiens, UniProt P35372); assay: Binding affinity to human mu opiate receptor; in short: as §2
[18] = target: Platelet-activating factor receptor (Homo sapiens, UniProt P25105); assay: Binding affinity to PAF; in short: as §2
[19] = target: 5-hydroxytryptamine receptor 2A (Homo sapiens, UniProt P28223); assay: Binding affinity to human 5HT2A receptor; in short: as §2
[20] = target: 5-hydroxytryptamine receptor 2C (Homo sapiens, UniProt P28335); assay: Binding affinity to human 5HT2C receptor; in short: as §2
[21] = target: 5-hydroxytryptamine receptor 7 (Homo sapiens, UniProt P34969); assay: Binding affinity to human 5HT7 receptor; in short: as §2
[22] = target: T2, Gonadotropin-releasing hormone receptor (Rattus norvegicus, UniProt P30969); assay: Binding affinity to rat pituitary GnRH receptor
T2 sequence (P30969 whole entry): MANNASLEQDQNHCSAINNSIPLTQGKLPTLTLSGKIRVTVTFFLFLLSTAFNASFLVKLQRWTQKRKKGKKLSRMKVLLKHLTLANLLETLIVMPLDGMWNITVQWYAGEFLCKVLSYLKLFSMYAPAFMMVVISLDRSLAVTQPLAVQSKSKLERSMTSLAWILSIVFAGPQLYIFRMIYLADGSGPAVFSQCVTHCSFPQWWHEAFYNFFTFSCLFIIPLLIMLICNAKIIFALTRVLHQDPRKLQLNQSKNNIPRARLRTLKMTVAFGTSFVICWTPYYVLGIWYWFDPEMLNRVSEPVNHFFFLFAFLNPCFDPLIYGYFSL

[23] = target: T2, Gonadotropin-releasing hormone receptor; assay: Antagonist activity at rat pituitary GnRH receptor assessed as inhibition of GnRH-stimulated inositol phosphate accumulation; type: functional; details: in the assay text read “recombinant rat” for “rat pituitary”
In short: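 Rat receptor functional assay run against 100 nM GnRH; total inositol phosphate accumulation measured; IC50 with Hill coefficient derived.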

IC50 (Cytochrome P450 3A4): > 30000 nM
IC50 (Cytochrome P450 2C9): 3000 nM
half-life [1]: 5.1 h
clearance [2]: 5.5 mL/min/kg
Vd [3]: 1.1 L/kg
bioavailability [4]: 26%
Activity (Rattus norvegicus [5]): Dose-dependent effect
Activity (Rattus norvegicus [6]): Dose-dependent effect
Ki (Adenosine receptor A3): 628 nM
Ki [7]: 5090 nM
Ki [8]: 3710 nM
Ki [9]: 1430 nM
Ki [10]: 145 nM
Ki [11]: 145 nM
Ki [12]: 370 nM
Ki (D(1A) dopamine receptor): 1620 nM
IC50 [13]: 6300 nM
IC50 (Cytochrome P450 1A2): > 30000 nM
IC50 (Cytochrome P450 2C19): > 30000 nM
IC50 (Cytochrome P450 2D6): > 30000 nM
Ki (D(3) dopamine receptor): 1180 nM
Ki (D(4) dopamine receptor): 2510 nM
Ki [14]: 1800 nM
Ki (Histamine H2 receptor): 1220 nM
Ki [15]: 4120 nM
Ki [16]: 3680 nM
Ki (Substance-P receptor): 1250 nM
Ki [17]: 1960 nM
Ki (Mu-type opioid receptor): 1400 nM
Ki [18]: 1060 nM
Ki [19]: 583 nM
Ki [20]: 964 nM
Ki [21]: 1750 nM
Ki [22]: 0.4 nM
IC50 [23]: 8.8 nM
SMILES: COc1nc(NCCCN2CCOCC2)nc(OC)c1NC(=O)c1ccc(Oc2cc3c(cc2C)CCC3(C)C)o1
